Source: ChEMBL document CHEMBL1126768, “A mechanism-based inactivation study of neutral endopeptidase 24.11” (J Med Chem, 1993)

How the values were obtained:
[1] = biological target: Neprilysin (Homo sapiens) (UniProt P08473); test: Inactivation constant for Neutral endopeptidase (NEP)
Outline: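 Recombinant human NEP from CHO cells (>99% pure), 0.5 μM in 50 mM HEPES pH 7.4 with 10% p-dioxane, incubated at 25 °C with inactivator at 0.5–7.5 μM final. Aliquots diluted 1:100 into DAGNPG assay solution (50 mM Tris pH 7.4, 37 °C), fluorescence read at ex 342/em 562 nm. Pseudo-first-order kobs plotted double-reciprocally against inactivator concentration to give kinact and Km.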

[2] = biological target: Angiotensin-converting enzyme (Homo sapiens) (UniProt P12821); test: Partition ratio expressed as ratio of catalytic constant to that of inactivation constant for angiotensin converting enzyme (ACE)
Sequence of Angiotensin-converting enzyme (Homo sapiens) (P12821 whole entry): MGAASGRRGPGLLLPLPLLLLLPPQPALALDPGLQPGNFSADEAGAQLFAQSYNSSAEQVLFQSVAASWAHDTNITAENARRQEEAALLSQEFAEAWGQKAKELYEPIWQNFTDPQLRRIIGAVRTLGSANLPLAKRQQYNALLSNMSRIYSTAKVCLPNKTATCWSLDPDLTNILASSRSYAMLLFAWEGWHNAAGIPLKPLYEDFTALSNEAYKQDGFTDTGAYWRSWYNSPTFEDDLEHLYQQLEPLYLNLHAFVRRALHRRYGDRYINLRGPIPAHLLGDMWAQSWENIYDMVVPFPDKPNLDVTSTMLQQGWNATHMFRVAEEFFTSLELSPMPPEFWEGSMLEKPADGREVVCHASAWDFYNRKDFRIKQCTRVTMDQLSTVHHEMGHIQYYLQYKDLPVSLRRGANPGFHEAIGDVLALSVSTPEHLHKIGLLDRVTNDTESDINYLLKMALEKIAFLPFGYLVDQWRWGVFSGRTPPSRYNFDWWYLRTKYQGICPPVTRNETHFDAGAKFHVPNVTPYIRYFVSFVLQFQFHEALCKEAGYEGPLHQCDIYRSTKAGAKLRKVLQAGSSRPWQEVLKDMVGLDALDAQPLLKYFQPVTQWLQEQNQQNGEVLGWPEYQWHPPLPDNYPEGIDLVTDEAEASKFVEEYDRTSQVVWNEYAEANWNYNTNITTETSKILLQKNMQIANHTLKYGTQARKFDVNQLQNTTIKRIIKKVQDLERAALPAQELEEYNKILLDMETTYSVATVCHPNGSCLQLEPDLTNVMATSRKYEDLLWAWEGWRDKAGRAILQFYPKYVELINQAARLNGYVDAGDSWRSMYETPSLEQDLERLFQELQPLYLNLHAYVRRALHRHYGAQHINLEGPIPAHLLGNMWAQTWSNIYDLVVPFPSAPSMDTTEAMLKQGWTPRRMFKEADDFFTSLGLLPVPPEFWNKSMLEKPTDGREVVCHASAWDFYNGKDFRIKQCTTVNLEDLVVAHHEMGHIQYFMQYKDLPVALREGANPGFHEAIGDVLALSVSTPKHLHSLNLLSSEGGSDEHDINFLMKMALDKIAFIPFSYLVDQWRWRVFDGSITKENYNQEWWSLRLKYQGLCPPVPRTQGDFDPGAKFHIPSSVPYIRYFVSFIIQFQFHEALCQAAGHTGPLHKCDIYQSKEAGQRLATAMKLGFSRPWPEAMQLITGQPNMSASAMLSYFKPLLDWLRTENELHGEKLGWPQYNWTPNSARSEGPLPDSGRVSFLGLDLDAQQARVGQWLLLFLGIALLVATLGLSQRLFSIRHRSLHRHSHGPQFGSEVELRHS

[3] = biological target: T1, Angiotensin-converting enzyme (Rattus norvegicus) (UniProt P47820); test: Inactivation constant for angiotensin converting enzyme (ACE)
T1 sequence (whole entry): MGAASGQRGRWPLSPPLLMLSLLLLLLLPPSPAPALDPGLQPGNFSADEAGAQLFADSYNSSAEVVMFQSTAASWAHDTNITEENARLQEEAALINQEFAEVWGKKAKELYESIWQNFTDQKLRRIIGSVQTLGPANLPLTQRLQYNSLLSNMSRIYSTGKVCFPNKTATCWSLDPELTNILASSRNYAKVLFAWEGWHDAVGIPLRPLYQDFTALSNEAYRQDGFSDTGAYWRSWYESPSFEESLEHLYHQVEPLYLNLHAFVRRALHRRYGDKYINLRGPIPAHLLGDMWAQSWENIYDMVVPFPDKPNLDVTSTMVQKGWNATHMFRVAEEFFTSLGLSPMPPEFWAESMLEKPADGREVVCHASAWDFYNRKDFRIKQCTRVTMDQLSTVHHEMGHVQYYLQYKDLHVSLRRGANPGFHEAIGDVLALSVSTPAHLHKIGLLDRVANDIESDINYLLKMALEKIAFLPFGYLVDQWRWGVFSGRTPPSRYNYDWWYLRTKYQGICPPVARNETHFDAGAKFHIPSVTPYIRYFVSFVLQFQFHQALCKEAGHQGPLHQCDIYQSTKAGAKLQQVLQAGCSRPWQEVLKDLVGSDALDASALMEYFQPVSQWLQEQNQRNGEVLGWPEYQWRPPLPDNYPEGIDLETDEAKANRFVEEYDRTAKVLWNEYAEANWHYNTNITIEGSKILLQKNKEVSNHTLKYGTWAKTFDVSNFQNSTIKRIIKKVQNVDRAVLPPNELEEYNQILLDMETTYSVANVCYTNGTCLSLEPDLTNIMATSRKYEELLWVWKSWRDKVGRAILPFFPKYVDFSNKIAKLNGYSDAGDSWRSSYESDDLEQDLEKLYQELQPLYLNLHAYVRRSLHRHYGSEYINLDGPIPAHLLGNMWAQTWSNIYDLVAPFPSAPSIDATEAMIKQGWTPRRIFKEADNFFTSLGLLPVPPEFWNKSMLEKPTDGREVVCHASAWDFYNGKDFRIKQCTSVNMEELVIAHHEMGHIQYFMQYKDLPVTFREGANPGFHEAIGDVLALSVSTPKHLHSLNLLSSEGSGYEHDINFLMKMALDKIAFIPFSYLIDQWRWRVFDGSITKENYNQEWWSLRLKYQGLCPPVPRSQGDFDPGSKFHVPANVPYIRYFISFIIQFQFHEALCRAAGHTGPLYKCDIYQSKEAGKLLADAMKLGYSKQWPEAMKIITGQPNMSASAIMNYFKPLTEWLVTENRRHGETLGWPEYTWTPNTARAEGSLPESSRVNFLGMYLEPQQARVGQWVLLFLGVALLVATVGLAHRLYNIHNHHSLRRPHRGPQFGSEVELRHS

[4] = Partition ratio expressed as ratio of catalytic constant to that of inactivation constant for (NEP)
Outline: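 Partition ratio was found by titration. NEP at 0.5 μM in 50 mM HEPES pH 7.4 was mixed with inactivator at inactivator/NEP molar ratios from 1 up to 2600 or 6000, then stirred gently at 4 °C for 16 h. Aliquots were diluted 1:100 into DAGNPG assay solution and residual activity was measured fluorometrically. Controls lacked inactivator.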

[5] = biological target: Neprilysin (Homo sapiens) (UniProt P08473)

Sequence of Neprilysin (Homo sapiens) (P08473 whole entry): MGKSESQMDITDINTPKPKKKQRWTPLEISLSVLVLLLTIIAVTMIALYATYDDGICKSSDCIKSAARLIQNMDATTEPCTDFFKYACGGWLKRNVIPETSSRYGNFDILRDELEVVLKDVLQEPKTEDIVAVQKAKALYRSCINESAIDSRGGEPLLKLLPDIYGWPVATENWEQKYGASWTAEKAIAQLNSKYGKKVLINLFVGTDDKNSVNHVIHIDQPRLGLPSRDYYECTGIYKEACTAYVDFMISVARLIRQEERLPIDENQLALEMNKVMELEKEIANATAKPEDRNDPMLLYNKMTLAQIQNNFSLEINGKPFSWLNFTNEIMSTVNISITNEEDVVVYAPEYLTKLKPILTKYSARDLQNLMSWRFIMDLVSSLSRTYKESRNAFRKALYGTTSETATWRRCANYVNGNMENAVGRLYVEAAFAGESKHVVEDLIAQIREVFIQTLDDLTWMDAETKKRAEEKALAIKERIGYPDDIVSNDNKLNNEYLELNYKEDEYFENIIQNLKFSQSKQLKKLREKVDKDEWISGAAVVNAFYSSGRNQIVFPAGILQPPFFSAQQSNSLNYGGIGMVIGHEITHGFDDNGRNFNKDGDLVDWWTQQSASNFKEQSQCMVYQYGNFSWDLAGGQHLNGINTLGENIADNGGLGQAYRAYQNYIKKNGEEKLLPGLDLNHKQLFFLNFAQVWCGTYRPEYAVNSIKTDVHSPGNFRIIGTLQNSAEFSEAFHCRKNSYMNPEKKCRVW

N#CCC(=O)NC(Cc1ccccc1)C(=O)NC(Cc1ccccc1)C(=O)O (stereo unspecified)
kinact [1]: 0.022 min⁻¹
K cat/Kinact [2]: 8300
kinact [3]: 0.08 min⁻¹
K cat/Kinact [4]: 4700

N#CCC(=O)CC(Cc1ccccc1)C(=O)NC(Cc1ccccc1)C(=O)O (stereo unspecified)
K cat/Kinact [4]: 1340
kinact [5]: 0.071 min⁻¹
